According to ChEMBL document CHEMBL1157826 (J Med Chem, 2010):
pIC50: −log10 of the molar value. The source made the active and inactive calls. The rule behind the calls is not given here.

Columns and labels:
[1] = (§1) Metabolic stability in rat liver microsomes at 4 uM after 40 mins by LC/MS/MS analysis; type: ADME, Microsome; settings: liver microsomes, read-out: Stability
How it was run: (§2)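 Test compounds were incubated in rat liver microsomal preparations for 40 min, and the fraction of compound remaining or degraded was reported.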

[2] = tested on: Liver microsomes; test: as §1; type: ADME, Microsome; settings: microsomes, 40 min, 4 µM; how it was run: as §2
[3] = Chemical stability at 10 mmol/L after 80 days at -20 degC by LC/MS/MS analysis; type: physicochemical; settings: 1920 h, 10000 µM
[4] = Chemical stability at 10 mmol/L after 80 days at 21 degC by LC/MS/MS analysis; type: physicochemical; settings: 1920 h, 10000 µM
[5] = Chemical stability at 10 mmol/L after 80 days at 37 degC by LC/MS/MS analysis; type: physicochemical; settings: 1920 h, 10000 µM
[6] = Chemical stability at 10 mmol/L after 80 days at 42 degC by LC/MS/MS analysis; type: physicochemical; settings: 1920 h, 10000 µM
[7] = tested on: Mus musculus; test: Reduction of Bcl-2 accumulation in human Bcl2 expressing B6 transgenic mouse assessed as reduction in spleen weight at 42 mg/kg, ip administered as single dose after 24 hrs; type: functional; settings: route intraperitoneal; for inhibition in vivo at 42 mg/kg: Mus musculus, B6, Spleen, ip, 24 h
How it was run: (§3)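 Age- and sex-matched B6 transgenic mice (human BCL-2 minigene fused to the IgH locus/enhancer, not yet lymphomatous; two per compound) received a single i.p. dose in 500 μL ethanol/Cremophor EL/saline 10:10:80. Controls received vehicle alone. Mice were killed with Avertin 24 h later and spleens weighed. Shrinkage was expressed as percent reduction versus controls.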

[8] = tested on: Mus musculus; test: Reduction of Bcl-2 accumulation in human Bcl2 expressing B6 transgenic mouse assessed as induction of spleen shrinkage at 42 mg/kg, ip administered as single dose after 24 hrs; type: functional; parameters: scale not given: the % may be the effect or the level left; settings: route intraperitoneal; how it was run: as §3
[9] = tested on: BP3; test: Induction of apoptosis in human BP3 cells after 1 to 2 days by FITC-conjugated annexin V and propidium iodide staining-based FACS analysis; type: functional, cell-based
[10] = target: Bcl-2-like protein 1 (Homo sapiens, UniProt Q07817); test: Displacement of FITC-labeled Bak BH3 peptide from Bcl-XL after 30 mins by fluorescence polarization assay
[11] = tested on: MEF; test: Induction of apoptosis in MEF expressing wild type Bcl-2 protein at 30 uM after 24 hrs by FITC-conjugated annexin V and propidium iodide staining-based FACS analysis; type: functional, cell-based; settings: Mus musculus
How it was run: (§4)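 Next day, compound was added at final 0, 2.5, 5.0, 7.5, 10 and 30 μM. The following day, floating and trypsinized adherent cells were pooled and stained with Annexin V-FITC/PI. Cells negative for both were scored viable by flow cytometry.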

[12] = tested on: MEF; test: Induction of apoptosis in Bak/Bax double knockout MEF at 30 uM after 24 hrs by FITC-conjugated annexin V and propidium iodide staining-based FACS analysis; type: functional; settings: Mus musculus; how it was run: as §4
[13] = tested on: M2182; test: Antitumor activity against Mcl-1 overexpressing human M2182 cells xenografted in BALB/c mouse assessed as reduction of tumor size at 1 to 5 mg/kg, ip administered 9 times every 2 days; type: functional, organism-based
How it was run: (§5)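 Dosing started at visible tumors of ~75 mm3 (~5–6 days): i.p. every 2 days, nine injections in all, in ethanol/Cremophor EL/saline 10:10:80 (500 μL). Vehicle controls were used, with at least five mice per group. Tumors were followed by luciferin (150 mg/kg i.p.) bioluminescence imaging and excised at study end.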

[14] = tested on: M2182; test: Antitumor activity against Mcl-1 overexpressing human M2182 cells xenografted in BALB/c mouse assessed as complete inhibition of tumor growth at 5 mg/kg, ip administered 9 times every 2 days; type: functional, organism-based; parameters: dose 5 mg/kg; how it was run: as §5
[15] = Antitumor activity against Mcl-1 overexpressing human M2182 cells xenografted in BALB/c mouse assessed as inhibition of tumor growth at 3 mg/kg, ip administered 9 times every 2 days; type: functional; parameters: scale not given: the % may be the effect or the level left; settings: route intraperitoneal; how it was run: as §5
[16] = tested on: Mus musculus; test: Toxicity in BALB/c mouse xenografted with Mcl-1 overexpressing human M2182 cells at 1 to 5 mg/mg, ip administered 9 times every 2 days; type: organism-based; settings: in vivo, 48 h
How it was run: (§6)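 Athymic nude male mice bearing bilateral s.c. M2182-Luc tumors (~75 mm3) received i.p. doses every 2 days, nine injections in all, in ethanol/Cremophor EL/saline 10:10:80 (500 μL). At least five animals per group. Tolerability was judged by signs of toxicity over the course of treatment.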

[17] = tested on: Mus musculus; test: Toxicity in BALB/c mouse xenografted with Mcl-1 overexpressing human M2182 cells at 10 to 25 mg/mg, ip administered 9 times every 2 days; type: organism-based; settings: in vivo, 48 h; how it was run: as §6
[18] = tested on: MEF; test: Induction of apoptosis in Bak/Bax double knockout MEF at […] after 24 hrs by FITC-conjugated annexin V and propidium iodide staining-based FACS analysis; type: functional, cell-based; settings: Mus musculus; how it was run: as §4
[19] = tested on: M2182; test: Antitumor activity against Mcl-1 overexpressing human M2182 cells xenografted in BALB/c mouse assessed as reduction of tumor size at 25 mg/kg, ip administered 9 times every 2 days; type: functional, organism-based; parameters: dose 25 mg/kg; how it was run: as §5
[20] = tested on: M2182; test: Antitumor activity against Mcl-1 overexpressing human M2182 cells xenografted in BALB/c mouse assessed as reduction of tumor size at 10 mg/kg, ip administered 9 times every 2 days; type: functional, organism-based; parameters: dose 10 mg/kg; how it was run: as §5
[21] = tested on: M2182; test: Antitumor activity against Mcl-1 overexpressing human M2182 cells xenografted in BALB/c mouse assessed as complete inhibition of tumor growth at 25 mg/kg, ip administered 9 times every 2 days; type: functional, organism-based; parameters: dose 25 mg/kg; how it was run: as §5

Bcl-2-like protein 1, sequence (Q07817 whole entry): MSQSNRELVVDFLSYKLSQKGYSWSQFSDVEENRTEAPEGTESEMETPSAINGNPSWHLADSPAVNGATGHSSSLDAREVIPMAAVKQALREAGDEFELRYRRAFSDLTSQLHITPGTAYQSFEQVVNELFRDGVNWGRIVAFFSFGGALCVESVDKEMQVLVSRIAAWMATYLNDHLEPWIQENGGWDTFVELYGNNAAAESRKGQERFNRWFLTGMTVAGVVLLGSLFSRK

## Cc1cc2c(C(=O)NC[C@@H](C)c3ccccc3)c(O)c(O)cc2c(O)c1-c1c(C)cc2c(C(=O)NC[C@@H](C)c3ccccc3)c(O)c(O)cc2c1O [(S)-1',6,6',7,7'-HEXAHYDROXY-3,3'-DIMETHYL-N5-((S)-2-PHENYLPROPYL)-N5'-((S)-2-PHENYLPROPYL)-2,2'-BINAPHTHYL-5,5'-DICARBOXAMIDE (ATROPISOMERIC MIX)]
[1]
  remaining at 40 min, 4 µM: 41%

## Cc1cc2c(C(=O)NC[C@@H](C)c3ccccc3)c(O)c(O)cc2c(O)c1-c1c(C)cc2c(C(=O)NC[C@@H](C)c3ccccc3)c(O)c(O)cc2c1O (single isomer, unassigned; atropisomer) [listing 1 of 2 here]
[2]
  Stability: 42%
[3]
  Stability: Stable
[4]
  Stability: Stable
[5]
  Stability: Stable
[6]
  Stability: Stable
[7]
  inhibition in vivo at 42 mg/kg: ≤ 20%
[8]
  Activity: <=40%

## Cc1cc2c(C(=O)NC[C@@H](C)c3ccccc3)c(O)c(O)cc2c(O)c1-c1c(C)cc2c(C(=O)NC[C@@H](C)c3ccccc3)c(O)c(O)cc2c1O (single isomer, unassigned; atropisomer) [listing 2 of 2 here]
[9]
  Activity: Dose-dependent effect

## Cc1cc2c(C(=O)NC[C@H](C)c3ccccc3)c(O)c(O)cc2c(O)c1-c1c(C)cc2c(C(=O)NC[C@H](C)c3ccccc3)c(O)c(O)cc2c1O
[9]
  Activity: Dose-dependent effect

## Cc1cc2c(C(C)C)c(O)c(O)c(C=O)c2c(O)c1-c1c(C)cc2c(C(C)C)c(O)c(O)c(C=O)c2c1O [GOSSYPOL]
[10]
  pIC50: 6.27

## Cc1cc2c(C(=O)NC[C@@H](C)c3ccccc3)c(O)c(O)cc2c(O)c1-c1c(C)cc2c(C(=O)NC[C@@H](C)c3ccccc3)c(O)c(O)cc2c1O
[9]
  Activity: Dose-dependent effect
[11]
  Activity: Active
[12]
  Activity: Active

## Cc1cc2c(C(=O)NC[C@H](C)c3ccccc3)c(O)c(O)cc2c(O)c1-c1c(C)cc2c(C(=O)NC[C@H](C)c3ccccc3)c(O)c(O)cc2c1O (single isomer, unassigned; atropisomer) [listing 1 of 2 here]
[9]
  Activity: Dose-dependent effect
[11]
  Activity: Active
[13]
  Activity: Active
[14]
  Activity: Active

## Cc1cc2c(C(=O)NC[C@H](C)c3ccccc3)c(O)c(O)cc2c(O)c1-c1c(C)cc2c(C(=O)NC[C@H](C)c3ccccc3)c(O)c(O)cc2c1O (single isomer, unassigned; atropisomer) [listing 2 of 2 here]
[2]
  Stability: 41%
[3]
  Stability: Stable
[4]
  Stability: Stable
[5]
  Stability: Stable
[6]
  Stability: Stable
[7]
  inhibition in vivo at 42 mg/kg: > 30%
[8]; 42 mg/kg
  Activity: 65%
[15]
  Activity: 40%
[16]
  Activity: Non-toxic

## Cc1cc2c(C(=O)NC[C@H](C)c3ccccc3)c(O)c(O)cc2c(O)c1-c1c(C)cc2c(C(=O)NC[C@H](C)c3ccccc3)c(O)c(O)cc2c1O [1,1',6,6',7,7'-HEXAHYDROXY-3,3'-DIMETHYL-N5-((R)-2-PHENYLPROPYL)-N5'-((R)-2-PHENYLPROPYL)-2,2'-BINAPHTHYL-5,5'-DICARBOXAMIDE (ATROPISOMERIC MIX)]
[1]
  remaining at 40 min, 4 µM: 28%
[7]; 42 mg/kg
  inhibition (INH): <=20%
[8]; 42 mg/kg
  Activity: <=40%
[17]
  Activity: Non-toxic

## Cc1cc2c(C(=O)NCC(C)c3ccccc3)c(O)c(O)cc2c(O)c1-c1c(C)cc2c(C(=O)NCC(C)c3ccccc3)c(O)c(O)cc2c1O (racemic)
[18]
  Activity: Active
[19]
  Activity: Active
[20]
  Activity: inactive
[21]
  Activity: Active
[17]
  Activity: Non-toxic
